# Experimental data reported in PMC11031320 (Cell chemical biology, 2024).
# “Also recorded” adds a separate entry of the source. Where two headings read alike, the source gives them in different places.
# What was measured:
# [1] = target: T1, PfHsp90 (Plasmodium falciparum, UniProt Q8IC05); settings: cited from earlier work
# [2] = target: T2, HsHsp90 (Homo sapiens, UniProt P07900); experiment: FITC-geldanamycin competitive binding assay
# [3] = system: P. berghei ANKA; experiment: Liver stage parasite load in HuH7 cells; type: cell-based, Plasmodium berghei; settings: for EC50: Plasmodium berghei, Huh-7, 44 h, read-out: EC50, liver stage P. berghei; for relative P. berghei parasite load in HuH7 cells: at ~30 μM
# [4] = target: HsHsp90 NBD E25D/K112R (Homo sapiens, UniProt P07900, E25D/K112R); experiment: FITC-GA competition, salt bridge double mutant HsHsp90 NBD; type: binding
# [5] = system: HsHsp90 NBD L122I/G125S/A126G and Q23N; experiment: FITC-GA competition, other HsHsp90 NBD variants; type: binding, human; settings: compared to WT HsHsp90 NBD
# Procedure, shortened: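 Fluorescence polarization displacement of 1.0 nM FITC-geldanamycin from each His-tagged human Hsp90 NBD variant (25 nM). Buffer was 20 mM HEPES pH 7.3, KCl, MgCl2, Na2MoO4, DTT, 0.01% NP-40. Test compound was dosed at 0–10 μM with 1% final DMSO. Plates were held overnight at 4 °C in the dark, then read at Ex 480/Em 535. Percent bound was normalized to protein-only and protein-free tracer controls. At least 4 independent determinations.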
# [6] = system: P. falciparum 3D7; experiment: Asexual blood stage parasite inhibition assay; type: cell-based; settings: Plasmodium falciparum, 3D7, 72 h, read-out: EC50, blood stage P. falciparum 3D7
# Procedure, shortened: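 Ring-stage 3D7 cultures (2% parasitemia, 1% hematocrit) were exposed to test compound at 0–50 μM (0.5% DMSO) for 72 h at 37 °C under 3% O2/5% CO2/92% N2. Controls were DMSO and quinacrine (1 μM). Cells were lysed in saponin/Triton X-100 buffer with 10X SYBR Green I and stained 24 h at RT in the dark. Fluorescence was read at Ex 485/Em 535 and normalized to controls. 2–3 replicates, 2–4 independent experiments.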
# [7] = system: HuH7 cells; experiment: HuH7 host cell viability; type: cell-based, human; settings: at 10 μM
# [8] = target: wild-type (WT) HsHsp90 nucleotide-binding domain (NBD) (Homo sapiens, UniProt P07900); experiment: FITC-GA competition, wild-type HsHsp90 nucleotide-binding domain
# [9] = target: T1, PfHsp90; experiment: FITC-geldanamycin competitive binding assay
# [10] = system: PfHsp90; experiment: FITC-geldanamycin competitive binding assay; settings: ratio of HsHsp90 to PfHsp90 affinity
# [11] = system: 26S proteasome; experiment: Native gel in-gel Suc-LLVY-AMC hydrolysis, 26S band; type: cell-based, Plasmodium falciparum
# [12] = system: 20S particles; experiment: Native gel in-gel Suc-LLVY-AMC hydrolysis, 20S band after SDS activation; type: cell-based, Plasmodium falciparum
# [13] = system: P. falciparum gametocytes (NF54 peg4-tdTomato); experiment: Gametocyte inhibition assay; type: cell-based; settings: Plasmodium falciparum
# [14] = system: P. falciparum proteasome; type: biochemical, Plasmodium falciparum
# [15] = target: T2, HsHsp90; settings: read-out: Kd of FITC-GA to full-length HsHsp90; cited from earlier work
# [16] = 10 μM, 3 hours, cycloheximide 50 μM co-treatment
# [17] = NF54, 24 h, read-out: early gametocyte viability
# [18] = NF54, 240 h, read-out: late gametocyte viability
# [19] = lysate treated with epoxomicin vs DMSO
smiles,measurement,setting,value
COc1ccc2c(c1)[nH]c1c(C)nccc12 [harmine],affinity,[1],micromolar
CC[C@@H](C)Nc1cc(C(=O)NC2C[C@H]3CC[C@@H](C2)N3c2ccc(C(=O)C3CC3)cn2)c(C)cc1C(N)=O (stereo partly drawn) [XL888],Ki,[2],130 ± 30 nM
same,EC50,[3],240 ± 45 nM
same,relative P. berghei parasite load in HuH7 cells,[3],near zero
same,Ki,[4],9.6 ± 1.6 nM
same,improvement in affinity to E25D/K112R double mutant compared to WT HsHsp90 NBD,[4],7 fold
same,change in affinity for other HsHsp90 NBD constructs,[5],no significant differences
same,EC50,[6],330 ± 110 nM
same,decrease of HuH7 viability,[7],≤ 50%
same,Ki,[8],68 ± 23 nM
same,Ki,[9],27 ± 7.8 nM
same,selectivity to PfHsp90 over HsHsp90,[10],4.8 fold
COC1=C2C[C@@H](C)C[C@H](OC)[C@H](O)[C@@H](C)/C=C(\C)[C@H](OC(N)=O)[C@@H](OC)/C=C\C=C(/C)C(=O)NC(=CC1=O)C2=O [geldanamycin],proportion of active 26S proteasomes compared to DMSO control,[11]; [16],63%
same,latent 20S particles (after activation) compared to DMSO control,[12]; [16],158%
same,viability at 1 µM,[13]; [17],37%
same,viability at 10 µM,[13]; [17],16%
same,viability at 1 µM,[13]; [18],71%
same,viability at 10 µM,[13]; [18],56%
CCOC(=O)NCc1ccc(-n2c(-c3cc(C(C)C)c(O)cc3O)n[nH]c2=S)cc1 [BX-2819],Ki,[2],49 ± 4.3 nM
same,EC50,[3],1500 ± 410 nM
same,relative P. berghei parasite load in HuH7 cells,[3],near zero
same,Ki,[4],13 ± 2.5 nM
same,change in affinity for other HsHsp90 NBD constructs,[5],unaltered
same,EC50,[6],740 ± 34 nM
same,decrease of HuH7 viability,[7],≤ 50%
same,Ki,[8],19 ± 4 nM
same,Ki,[9],24 ± 4.4 nM
same,displacement of FITC-GA from PfHsp90,[9]; BX-2819 10 μM,displaces FITC-GA
same,selectivity to PfHsp90 over HsHsp90,[10],2.0 fold
same,reaction rate compared to DMSO control,[14]; 100 μM BX-2819 with 3 μM purified PfHsp90,not different from the DMSO control
same,Suc-LLVY-AMC hydrolysis in PfHsp90-treated samples,[14]; BX-2819 10–100 μM with PfHsp90 3 μM,reduced hydrolysis in a dose-dependent manner; also recorded: negated the increased rate
CO[C@H]1/C=C\C=C(/C)C(=O)NC2=CC(=O)C(NCCCCCCNC(=S)Nc3ccc(-c4c5ccc(=O)cc-5oc5cc(O)ccc45)c(C(=O)O)c3)=C(C[C@@H](C)C[C@H](OC)[C@H](O)[C@@H](C)/C=C(\C)[C@@H]1OC(N)=O)C2=O [FITC-GA],Kd,[1]; read-out: Kd of FITC-GA to full-length PfHsp90,42 nM
same,Kd,[15],23 nM
CC[C@H](C)[C@H](NC(=O)[C@H]([C@@H](C)CC)N(C)C(C)=O)C(=O)N[C@H](C(=O)N[C@@H](CC(C)C)C(=O)[C@@]1(C)CO1)[C@@H](C)O [epoxomicin],26S band,[11]; [19],reduced
same,activated 20S band,[12]; [19],reduced
CC(C)C[C@H](NC(=O)[C@H](Cc1ccccc1)NC(=O)c1cnccn1)B(O)O [bortezomib],Suc-LLVY-AMC hydrolysis in P. falciparum lysate,"[14]; bortezomib 25 μM, 180 min, compared to DMSO",significantly reduced; also recorded: decreased total hydrolysis
